In data set [1] the test system is Mus musculus. Put plainly: Potency index, ratio of IC50 for LRRK2 […] mutant […] phosphorylation in BAC-transgenic mouse at 3 to 100 mg/kg, sc to IC50 for wild type LRRK2 […] phosphorylation in BAC-transgenic C57BL/6J mouse brain at 3 to 100 mg/kg, sc. It counts as functional. Summed up:
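Four-month-old C57BL/6J mice and seven-month-old LRRK2 BAC-transgenic G2019S mice received single subcutaneous doses. Vehicle was 10% NMP in 20% SBECD. Brain was collected 90 min after dosing and snap frozen. LRRK2 pS935 phosphorylation was measured in brain lysate. An unbound-drug IC50 was estimated from the dose–response in each strain.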

Data set [2] in a line: Half life in non-human primate at 5 mg/kg, po. It counts as ADME, organism-based. Set-up: dose 5 mg/kg, route oral. Conditions: monkey, in vivo.
Data set [3] relates to Rattus norvegicus. Kind of data set: fCmax in Wistar Han rat at 60 mg/kg, po bid for 14 days. The data set is classed as ADME, organism-based. Details: dose 60 mg/kg, route oral. Conditions: in vivo, 336 h.
The test system of data set [4] is Rattus norvegicus. Kind of data set: Drug coverage index, ratio fAUC in Wistar Han rat at 6 mg/kg, po bid for 14 days to IC50 for LRRK2 […] phosphorylation in Wistar Han rat brain at 6 to 60 mg/kg, po bid for 14 days. Conditions: in vivo, 336 h. The data set is classed as ADME, organism-based. The method, boiled down:
(§1)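 Wistar Han rats (200–300 g, 8–11 weeks old) were dosed by oral gavage twice daily for 14 days. Vehicle was 10% propylene glycol/20% PEG400/70% 9.5% methocellulose.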

Data set [5] is described as follows: Oral bioavailability in non-human primate at 5 mg/kg. It counts as ADME, organism-based. Conditions: monkey, in vivo.
Data set [6] can be described thus: Clearance in human liver microsomes. The data set is classed as ADME. Conditions: read-out: CLH. Summed up: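 Human liver microsomal clearance.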
The subject of data set [7] is Rattus norvegicus. Kind of data set: Toxicity in Wistar Han rat assessed as changes in food consumption at 6 to 60 mg/kg, po bid for 14 days. The following applies: in vivo, 336 h. Details: dose 6-60 mg/kg, route oral. The data set is classed as organism-based. Summed up:
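Wistar Han rats (200–300 g, 8–11 weeks) dosed by oral gavage twice daily for 14 days. Vehicle: 10% propylene glycol/20% PEG400/70% methylcellulose solution. RBC parameters, electrolytes, food consumption, body weight, clinical chemistry and urinary biomarkers recorded.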

The target in data set [8] is Leucine-rich repeat serine/threonine-protein kinase 2 (Homo sapiens, UniProt Q5S007). Kind of data set: Inhibition of full length LRRK2 (unknown origin) expressed in HEK293 cells assessed as reduction in S935 phosphorylation incubated for 90 mins by ELISA method. The data set is classed as cell-based.
Sequence of Leucine-rich repeat serine/threonine-protein kinase 2 (Q5S007 whole entry): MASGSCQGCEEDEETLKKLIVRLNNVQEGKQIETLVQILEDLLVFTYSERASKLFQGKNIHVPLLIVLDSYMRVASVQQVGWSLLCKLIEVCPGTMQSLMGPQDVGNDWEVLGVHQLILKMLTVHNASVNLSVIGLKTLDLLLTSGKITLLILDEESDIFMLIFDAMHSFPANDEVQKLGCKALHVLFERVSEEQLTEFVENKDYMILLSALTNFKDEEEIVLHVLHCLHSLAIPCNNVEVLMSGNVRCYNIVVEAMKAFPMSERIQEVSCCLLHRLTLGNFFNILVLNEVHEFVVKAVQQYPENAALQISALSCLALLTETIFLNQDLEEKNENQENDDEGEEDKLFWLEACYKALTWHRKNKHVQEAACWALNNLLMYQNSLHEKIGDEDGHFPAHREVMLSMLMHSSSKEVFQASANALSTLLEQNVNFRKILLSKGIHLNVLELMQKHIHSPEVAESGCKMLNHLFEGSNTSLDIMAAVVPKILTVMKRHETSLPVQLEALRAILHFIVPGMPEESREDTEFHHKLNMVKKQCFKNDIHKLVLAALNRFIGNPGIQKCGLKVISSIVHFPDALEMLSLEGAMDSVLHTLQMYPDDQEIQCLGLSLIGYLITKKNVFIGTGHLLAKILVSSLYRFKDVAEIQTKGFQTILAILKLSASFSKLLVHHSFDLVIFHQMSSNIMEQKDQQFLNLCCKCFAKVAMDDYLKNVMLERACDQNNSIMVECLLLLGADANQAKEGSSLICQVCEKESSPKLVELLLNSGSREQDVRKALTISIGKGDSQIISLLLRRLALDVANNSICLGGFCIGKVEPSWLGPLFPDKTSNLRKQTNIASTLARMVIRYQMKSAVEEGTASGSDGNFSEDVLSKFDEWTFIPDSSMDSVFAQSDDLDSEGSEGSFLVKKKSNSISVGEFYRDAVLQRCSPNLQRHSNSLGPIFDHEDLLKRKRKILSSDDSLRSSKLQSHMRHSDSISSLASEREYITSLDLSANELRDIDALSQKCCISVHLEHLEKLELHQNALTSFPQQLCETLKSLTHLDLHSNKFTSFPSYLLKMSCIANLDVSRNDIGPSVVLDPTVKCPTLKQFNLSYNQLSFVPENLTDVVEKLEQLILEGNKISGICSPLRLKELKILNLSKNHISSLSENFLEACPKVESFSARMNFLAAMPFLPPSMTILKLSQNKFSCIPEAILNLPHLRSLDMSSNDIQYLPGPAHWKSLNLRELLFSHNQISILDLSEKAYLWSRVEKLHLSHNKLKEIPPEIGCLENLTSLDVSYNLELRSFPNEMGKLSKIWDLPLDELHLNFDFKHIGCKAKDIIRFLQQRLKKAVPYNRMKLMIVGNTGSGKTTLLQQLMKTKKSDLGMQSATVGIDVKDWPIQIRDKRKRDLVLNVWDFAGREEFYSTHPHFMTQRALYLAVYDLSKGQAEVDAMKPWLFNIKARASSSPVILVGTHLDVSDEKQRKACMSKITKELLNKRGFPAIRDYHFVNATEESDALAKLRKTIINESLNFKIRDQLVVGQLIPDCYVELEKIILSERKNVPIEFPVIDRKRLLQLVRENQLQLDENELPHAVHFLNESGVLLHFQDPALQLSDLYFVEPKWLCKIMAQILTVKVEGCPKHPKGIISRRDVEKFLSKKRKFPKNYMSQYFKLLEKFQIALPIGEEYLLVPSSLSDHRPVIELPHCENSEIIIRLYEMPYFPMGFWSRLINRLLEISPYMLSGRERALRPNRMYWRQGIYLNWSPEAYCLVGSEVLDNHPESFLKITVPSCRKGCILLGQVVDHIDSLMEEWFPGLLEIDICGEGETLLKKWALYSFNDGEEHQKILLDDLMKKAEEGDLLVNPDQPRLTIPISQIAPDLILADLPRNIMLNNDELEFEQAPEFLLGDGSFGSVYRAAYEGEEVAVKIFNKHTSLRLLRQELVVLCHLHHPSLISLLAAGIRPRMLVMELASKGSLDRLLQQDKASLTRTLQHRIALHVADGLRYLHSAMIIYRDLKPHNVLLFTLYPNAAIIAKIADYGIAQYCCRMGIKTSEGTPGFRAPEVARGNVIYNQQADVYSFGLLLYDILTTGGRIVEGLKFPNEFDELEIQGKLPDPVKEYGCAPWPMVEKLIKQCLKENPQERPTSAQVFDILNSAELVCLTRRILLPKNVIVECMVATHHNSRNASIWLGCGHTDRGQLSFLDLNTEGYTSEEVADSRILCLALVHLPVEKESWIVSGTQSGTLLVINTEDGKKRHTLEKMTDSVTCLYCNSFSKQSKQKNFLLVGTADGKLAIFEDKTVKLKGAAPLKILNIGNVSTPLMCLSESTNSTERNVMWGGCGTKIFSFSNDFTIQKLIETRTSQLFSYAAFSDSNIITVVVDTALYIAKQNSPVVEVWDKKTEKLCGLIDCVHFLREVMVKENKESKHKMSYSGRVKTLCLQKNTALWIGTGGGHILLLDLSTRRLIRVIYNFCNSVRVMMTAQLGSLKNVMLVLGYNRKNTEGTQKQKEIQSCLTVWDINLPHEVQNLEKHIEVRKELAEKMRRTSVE
In data set [9] the target is Serine/threonine-protein kinase 26 (Homo sapiens, UniProt Q9P289). Kind of data set: Inhibition of human recombinant MST4 using Ser/Thr peptide 7 substrate after 60 mins by Z-Lyte assay. The method, boiled down:
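Z-Lyte FRET assay, final 2 μM Ser/Thr peptide 7, 75 μM ATP, 18 nM kinase. Buffer 50 mM HEPES (pH 7.0 for MST2, 7.5 for MST4), 10 mM MgCl2, 1 mM EGTA, 0.01% Brij-35. Stopped at 45 min (MST2) or 60 min (MST4). Excitation 400 nm, emission 445/520 ratio converted to percent phosphorylation for IC50.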

Data set [10] has as its target T1, Tyrosine-protein kinase JAK3 (Homo sapiens) (UniProt P52333).
T1 sequence (whole entry): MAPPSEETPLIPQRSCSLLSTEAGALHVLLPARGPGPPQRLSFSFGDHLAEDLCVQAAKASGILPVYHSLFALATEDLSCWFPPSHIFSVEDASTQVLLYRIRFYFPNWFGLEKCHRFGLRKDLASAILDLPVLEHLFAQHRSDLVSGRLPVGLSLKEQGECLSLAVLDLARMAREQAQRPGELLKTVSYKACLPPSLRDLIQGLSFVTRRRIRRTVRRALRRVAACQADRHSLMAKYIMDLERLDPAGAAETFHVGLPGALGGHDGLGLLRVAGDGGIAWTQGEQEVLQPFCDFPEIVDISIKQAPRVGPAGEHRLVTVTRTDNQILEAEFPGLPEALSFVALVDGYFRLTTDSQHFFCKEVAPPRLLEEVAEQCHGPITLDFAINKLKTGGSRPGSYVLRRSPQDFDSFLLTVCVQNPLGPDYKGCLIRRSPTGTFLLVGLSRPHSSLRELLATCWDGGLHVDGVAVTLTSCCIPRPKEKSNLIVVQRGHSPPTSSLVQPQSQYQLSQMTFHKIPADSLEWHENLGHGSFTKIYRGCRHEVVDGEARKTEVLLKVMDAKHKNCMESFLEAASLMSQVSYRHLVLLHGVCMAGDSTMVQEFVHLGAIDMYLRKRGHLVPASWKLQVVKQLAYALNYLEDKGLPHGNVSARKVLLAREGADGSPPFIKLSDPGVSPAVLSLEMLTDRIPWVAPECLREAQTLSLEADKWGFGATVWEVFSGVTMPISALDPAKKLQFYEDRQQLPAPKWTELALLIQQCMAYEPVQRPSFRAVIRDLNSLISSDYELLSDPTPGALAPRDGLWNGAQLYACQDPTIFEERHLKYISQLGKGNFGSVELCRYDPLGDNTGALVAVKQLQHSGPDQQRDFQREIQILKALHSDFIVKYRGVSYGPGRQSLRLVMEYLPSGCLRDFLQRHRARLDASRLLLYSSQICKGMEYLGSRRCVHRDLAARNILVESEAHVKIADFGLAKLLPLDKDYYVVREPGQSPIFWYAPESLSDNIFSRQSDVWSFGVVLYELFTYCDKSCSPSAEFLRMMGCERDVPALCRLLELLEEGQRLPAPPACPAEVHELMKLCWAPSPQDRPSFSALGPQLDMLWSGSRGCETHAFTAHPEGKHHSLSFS
Kind of data set: Inhibition of JAK3 (JH1 domain-catalytic) (unknown origin) at 1 uM.

Data set [11] can be described thus: Cmax in dog at 5 mg/kg, po. Conditions: in vivo. Details: dose 5 mg/kg, route oral. The data set is classed as ADME, organism-based, Canis lupus familiaris.
Data set [12] has as its system Rattus norvegicus. Put plainly: fCmax in Wistar Han rat at 20 mg/kg, po bid for 14 days. It counts as ADME, organism-based. Set-up: dose 20 mg/kg, route oral. The following applies: in vivo, 336 h.
Data set [13] concerns Rattus norvegicus. Kind of data set: Volume of distribution at steady state in rat at 5 mg/kg, po. The data set is classed as ADME, organism-based. The following applies: in vivo. Details: dose 5 mg/kg, route oral.
The nature of data set [14]: Tmax in rat at 5 mg/kg, po. The data set is classed as ADME, organism-based. Details: dose 5 mg/kg, route oral. Conditions: in vivo.
For data set [15], the target named is Tyrosine-protein kinase JAK1 (Homo sapiens, UniProt P23458). Put plainly: Inhibition of JAK1 (JH2 domain-pseudokinase) (unknown origin) at 1 uM.
Sequence of Tyrosine-protein kinase JAK1 (P23458 whole entry, the tested form may be a part): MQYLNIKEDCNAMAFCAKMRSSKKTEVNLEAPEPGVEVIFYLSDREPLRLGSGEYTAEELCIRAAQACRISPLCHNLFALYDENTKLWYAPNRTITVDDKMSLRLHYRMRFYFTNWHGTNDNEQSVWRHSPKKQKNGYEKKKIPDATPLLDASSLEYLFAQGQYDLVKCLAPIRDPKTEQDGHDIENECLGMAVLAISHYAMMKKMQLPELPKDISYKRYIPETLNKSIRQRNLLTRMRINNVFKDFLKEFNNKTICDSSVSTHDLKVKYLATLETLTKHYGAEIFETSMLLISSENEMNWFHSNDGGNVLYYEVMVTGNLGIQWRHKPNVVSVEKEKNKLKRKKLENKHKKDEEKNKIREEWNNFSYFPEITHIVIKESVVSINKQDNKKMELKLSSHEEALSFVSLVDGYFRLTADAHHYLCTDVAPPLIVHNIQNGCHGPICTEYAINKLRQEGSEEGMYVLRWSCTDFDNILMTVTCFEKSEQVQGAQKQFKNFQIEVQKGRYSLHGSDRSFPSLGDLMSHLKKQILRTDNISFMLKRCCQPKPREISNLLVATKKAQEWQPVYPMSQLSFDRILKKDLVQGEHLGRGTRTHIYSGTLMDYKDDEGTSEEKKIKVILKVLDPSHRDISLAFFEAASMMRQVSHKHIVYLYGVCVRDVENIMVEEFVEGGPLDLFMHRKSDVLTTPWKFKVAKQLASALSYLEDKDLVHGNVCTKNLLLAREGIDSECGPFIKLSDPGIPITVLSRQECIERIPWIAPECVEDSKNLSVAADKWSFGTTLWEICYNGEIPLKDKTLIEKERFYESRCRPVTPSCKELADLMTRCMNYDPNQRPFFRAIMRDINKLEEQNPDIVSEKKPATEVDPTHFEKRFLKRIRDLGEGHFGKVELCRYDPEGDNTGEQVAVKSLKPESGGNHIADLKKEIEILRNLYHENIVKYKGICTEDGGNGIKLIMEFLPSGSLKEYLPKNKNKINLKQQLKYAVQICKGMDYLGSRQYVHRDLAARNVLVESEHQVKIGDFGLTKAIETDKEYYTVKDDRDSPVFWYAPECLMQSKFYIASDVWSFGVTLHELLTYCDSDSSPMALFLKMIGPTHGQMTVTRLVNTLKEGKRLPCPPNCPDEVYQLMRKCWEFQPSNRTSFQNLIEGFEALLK
A further data set relates to Canis familiaris. Put plainly: Volume of distribution at steady state in dog at 5 mg/kg, po. The data set is classed as ADME, organism-based, Canis lupus familiaris. Details: dose 5 mg/kg, route oral. Conditions: in vivo.
Data set [16] in a line: Drug coverage index, ratio fCmax in Wistar Han rat at 20 mg/kg, po bid for 14 days to IC50 for LRRK2 […] phosphorylation in Wistar Han rat brain at 6 to 60 mg/kg, po bid for 14 days. It counts as ADME, organism-based. Conditions: in vivo, 336 h. Summed up:
as §1

The subject of data set [17] is Mus musculus. Kind of data set: Effect on total LRRK2 protein level in BAC-transgenic C57BL/6J mouse brain at 3 to 100 mg/kg, sc measured after 90 mins post dose. It counts as ADME, organism-based. Set-up: dose 3-100 mg/kg, route subcutaneous. The following applies: in vivo, 1.5 h.
For data set [18], the system named is Mus musculus. Put plainly: Effect on total LRRK2 protein level in BAC-transgenic C57BL/6J mouse kidney at 3 to 100 mg/kg, sc measured after 90 mins post dose. It counts as ADME, organism-based. Set-up: dose 3-100 mg/kg, route subcutaneous. Conditions: in vivo, 1.5 h.
Data set [19] is described as follows: Cmax in rat at 5 mg/kg, po. It counts as ADME, organism-based. Details: dose 5 mg/kg, route oral. The following applies: in vivo.
Data set [20] has as its system Rattus norvegicus. Kind of data set: fAUC in Wistar Han rat at 20 mg/kg, po bid for 14 days. The data set is classed as ADME, organism-based. Details: dose 20 mg/kg, route oral. Conditions: in vivo, 336 h. Summed up: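 Wistar Han rats dosed orally twice daily in 10% propylene glycol/20% PEG400/methylcellulose vehicle. Unbound plasma exposure measured on days 1 and 11.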

Activity calls are given as the source filed them. The rule behind the calls is not given here.

Sequence of Serine/threonine-protein kinase 26 (Q9P289 whole entry): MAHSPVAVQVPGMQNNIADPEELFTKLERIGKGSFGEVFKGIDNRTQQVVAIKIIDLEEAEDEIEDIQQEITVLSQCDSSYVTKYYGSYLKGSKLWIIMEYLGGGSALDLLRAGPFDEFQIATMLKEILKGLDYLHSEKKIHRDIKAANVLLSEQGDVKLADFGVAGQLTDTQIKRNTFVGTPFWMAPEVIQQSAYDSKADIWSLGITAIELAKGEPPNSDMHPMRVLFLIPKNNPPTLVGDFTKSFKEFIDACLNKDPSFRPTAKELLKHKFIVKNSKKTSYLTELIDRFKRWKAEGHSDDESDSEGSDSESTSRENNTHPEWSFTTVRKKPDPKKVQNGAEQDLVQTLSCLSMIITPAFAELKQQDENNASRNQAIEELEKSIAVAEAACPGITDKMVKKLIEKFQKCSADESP

Regarding `N#Cc1cccc(-c2c[nH]c3ncnc(N4CCOCC4)c23)c1`, the “Ratio IC50” value with Mus musculus [1] is reported as 10. This molecule gave a half-life in data set [2] of 2.27 h. Further, the fCmax in the data set on Rattus norvegicus [3] is 1050 nM; in the data set with Rattus norvegicus [12], 380 nM. Also, the Ratio with Rattus norvegicus [4] is 2; in data set [16] it was 25. The same molecule displayed a bioavailability in [5] of 3.5%. Besides, the CLint scaled in [6] turned out to be 36 mL/min/kg. Besides, the Activity result in the data set on Rattus norvegicus [7], with Mus musculus [17] and in the data set with Mus musculus [18] was “Non-toxic” in each case. The IC50 in [8] is 0.025 µM; in data set [9], 0.178 µM. Also, the inhibition result in data set [10] and in data set [15] was “inactive” throughout. In addition, the highest concentration (Cmax) in data set [11] came out at 15 ng/mL; in data set [19], 181 ng/mL. Also, the Vdss with Rattus norvegicus [13] is 1.83 L/kg; with Canis familiaris, 0.92 L/kg. Further, the time to peak (Tmax) in data set [14] was 0.5 h. In the data set on Rattus norvegicus [20], this molecule yielded a fAUC of 4.14 µM·h.

The record behind these values is ChEMBL document CHEMBL3393009 (J Med Chem, 2015).
